H69AR growth 86K: proliferation blockers of H69AR lung cancer cells, primary screen, cell-based, human, 86K library | H69AR lung tumor viability, ATP luminescence, 72 h; stronger effect = lower value | viability, % at 10 µM | hit rate 6% among 85,000;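 active = viability at or below 40%; inactive = viability above 40%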;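 note: multidrug resistant small cell line overexpressing MRP-1 efflux transporter; 100% = mean luminescence of untreated control wells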
ERa coact inh: ERα–SRC-1 coactivator interaction inhibitors, primary screen, biochemical, TR-FRET, ERα LBD, estradiol-bound | Estrogen receptor (Homo sapiens), P03372 | AID 629, 2007 | hit rate 1.7% among 86,000 | inhibition, % at 25.6 µM | TR-FRET ER-alpha LBD / SRC-1 peptide; in the data active = inhibition above about 50%;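 note: 0% = receptor plus peptide control and 100% = peptide only without receptor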
Target sequence (P03372 whole entry, looked up, the tested form may be a part): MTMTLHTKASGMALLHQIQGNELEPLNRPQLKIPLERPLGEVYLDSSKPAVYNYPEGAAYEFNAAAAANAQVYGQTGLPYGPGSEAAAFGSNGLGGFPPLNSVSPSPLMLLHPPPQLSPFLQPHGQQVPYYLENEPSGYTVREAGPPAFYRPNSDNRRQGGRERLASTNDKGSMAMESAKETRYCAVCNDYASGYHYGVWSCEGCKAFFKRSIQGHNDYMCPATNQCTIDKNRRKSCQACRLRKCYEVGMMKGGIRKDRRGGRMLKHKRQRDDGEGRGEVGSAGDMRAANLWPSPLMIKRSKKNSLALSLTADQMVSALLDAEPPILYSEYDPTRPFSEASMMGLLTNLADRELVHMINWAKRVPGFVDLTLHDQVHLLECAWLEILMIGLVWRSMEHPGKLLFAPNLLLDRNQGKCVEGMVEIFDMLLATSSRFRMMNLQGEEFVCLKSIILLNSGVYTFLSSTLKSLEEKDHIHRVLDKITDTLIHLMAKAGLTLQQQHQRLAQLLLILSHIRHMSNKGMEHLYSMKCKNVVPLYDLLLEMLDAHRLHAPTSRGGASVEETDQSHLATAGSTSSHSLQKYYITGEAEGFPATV
HUVEC prolif 384: inhibitors of HUVEC proliferation, primary screen, cell-based, 384-well. viability, % at 10 µM (by protocol). hit rate 1.1% among 86,000. AID 648, 2007. CellTiter-Glo luminescence, 72 h; stronger effect = lower value;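 active = viability at or below 30%; inactive = viability above 30%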;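 note: 100% = median luminescence of DMSO-only cell control wells on each plate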
ERb coact inh: inhibitors of ERβ-SRC1 coactivator interaction, primary screen, biochemical, TR-FRET, ERβ LBD, SRC-1 peptide; Estrogen receptor beta (Homo sapiens), Q92731; TR-FRET ER-beta LBD / SRC1-Cy5 peptide binding; receptor agonist-loaded with 1 µM estradiol; inhibition, % at 25.6 µM; hit rate 1.3% among 86,000;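 active = compounds whose percent inhibition of the receptor-coactivator binding signal exceeds about 50% in the single-dose screen, limit read from the data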;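 note: 0% = receptor plus peptide wells without compound and 100% = peptide-only wells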
Fibroblast inh: antiproliferative effect on LL 47 fibroblasts – human, LL 47 cells, CellTiter-Glo luminescence, primary screen; AID 719, 2007; hit rate 1.1% among 85,000; viability, % at 10 µM; LL 47 human lung fibroblast viability, ATP luminescence; stronger effect = lower value;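 active = viability at or below 50% in the single dose screen; inactive = viability above 50%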;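 note: compound exposure lasted 72 h before the ATP readout; 100% = median luminescence of untreated cell-only wells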
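Test system: LL 47 human lung fibroblasts / Quantity: 1,150 cells in each well / Medium: IMEM growth medium with 15% fetal bovine serum / Incubation: 72 h compound exposure at 37 °C after overnight plating / Detection: CellTiter-Glo luminescence measuring cellular ATP / Read-out: % viability versus median cells-only luminescence / Benchmarks: cell-only wells, no compound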
ERa SRC1 pot: enhancers of ERα–SRC-1 coactivator binding, primary screen, biochemical, TR-FRET, ERα LBD, low estradiol; TR-FRET ERalpha-LBD/SRC-Cy5 coactivator binding, 2 h; 100 = basal binding, no effect; Estrogen receptor (Homo sapiens), P03372; AID 639, 2007; coactivator binding (% of control), % at 25.6 µM; hit rate 1.3% among 86,000; in the data active = activity above about 200%;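 note: binding measured in presence of low estradiol as agonist stimulus; 0% = peptide alone without receptor and 100% = receptor with peptide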
* hit, by the source's call; [ ] = another dose, or the depositor's remark. Most compounds without a hit are left out; they make up all but 9.2% or so of the library.

`Fc1ccc(-c2cc3nc4c(c(N5CCOCC5)n3n2)CCCC4)cc1` gave H69AR growth 86K 35.2*, ERa coact inh 46.5, HUVEC prolif 384 53.5, ERb coact inh -6.7, Fibroblast inh 79.9 and ERa SRC1 pot 111.5.
CN(C)C(=O)COC(=O)/C=C/c1ccccc1[N+](=O)[O-] was read as H69AR growth 86K 82.9, ERa coact inh 2.2, HUVEC prolif 384 83.5, ERb coact inh -3.5, Fibroblast inh 96.1 and ERa SRC1 pot 95.6.
`CCOC(=O)c1cnc2ccc(OCC)cc2c1N1CCN(c2ccccc2OC)CC1` gave H69AR growth 86K 28.9*, ERa coact inh -0.5, HUVEC prolif 384 66.8, ERb coact inh -16.9, Fibroblast inh 86.7 and ERa SRC1 pot 63.5.
Screening CCC(OC(=O)CCc1nc2ccccc2[nH]c1=O)C(=O)c1ccccc1 (configuration not stated) returned H69AR growth 86K 86.5, ERa coact inh -5.5, HUVEC prolif 384 111.7, ERb coact inh 8.9, Fibroblast inh 112.8 and ERa SRC1 pot 99.0.
Screening CC1Cc2ccccc2N1C(=O)Cn1c(=O)oc2cc(S(=O)(=O)N3CCCCC3)ccc21 (configuration not stated) returned H69AR growth 86K 87.4, ERa coact inh -6.9, HUVEC prolif 384 91.7, ERb coact inh -7.4, Fibroblast inh 94.8 and ERa SRC1 pot 139.2.
Screening CCC(=O)/C=C1/Sc2ccccc2N1CC returned H69AR growth 86K 97.3, ERa coact inh -11.0, HUVEC prolif 384 96.6, ERb coact inh -2.5, Fibroblast inh 97.4 and ERa SRC1 pot 118.4.
CC(C)c1ccc(C2C3CSCC=C3C(C#N)=C(N)C2(C#N)C#N)cc1 (configuration not stated) was read as H69AR growth 86K 1.4*, ERa coact inh -0.8, HUVEC prolif 384 6.8*, ERb coact inh -11.1, Fibroblast inh 86.1 and ERa SRC1 pot 70.7.
`O=C(Nc1ccc2c(c1)OCO2)c1cnn2c(C(F)(F)F)cc(-c3ccco3)nc12` gave H69AR growth 86K 27.4*, ERa coact inh 25.6, HUVEC prolif 384 66.3, ERb coact inh 26.8, Fibroblast inh 52.8 and ERa SRC1 pot 85.0.
COc1ccc(N2C3=C(CC4=C2CCCC4=O)C(=O)CCC3)cc1 was read as H69AR growth 86K 88.6, ERa coact inh 24.7, HUVEC prolif 384 89.3, ERb coact inh 21.8, Fibroblast inh 104.8 and ERa SRC1 pot 104.4.
`O=c1oc2ccccc2c(Nc2ccc(O)cc2)c1[N+](=O)[O-]` gave H69AR growth 86K 80.9, ERa coact inh 8.6, HUVEC prolif 384 96.5, ERb coact inh 9.4, Fibroblast inh 99.5 and ERa SRC1 pot 90.4.
`COc1ccc2cc3cc(C(=O)NCc4cccs4)oc3nc2c1` gave H69AR growth 86K 48.5, ERa coact inh 37.8, HUVEC prolif 384 64.7, ERb coact inh 20.7, Fibroblast inh 84.8 and ERa SRC1 pot 151.1.
Screening CCC(C)(C)n1nnnc1C(c1cc2ccc(OC)cc2[nH]c1=O)N1CCc2ccccc21 (configuration not stated) returned H69AR growth 86K 64.2, ERa coact inh 18.8, HUVEC prolif 384 74.7, ERb coact inh 6.4, Fibroblast inh 101.0 and ERa SRC1 pot 256.2*.
`CCOC(=O)C(NC(=O)Cc1ccccc1)(Nc1cc(C)on1)C(F)(F)F` (configuration not stated) gave H69AR growth 86K 82.7, ERa coact inh 1.9, HUVEC prolif 384 107.2, ERb coact inh 1.1, Fibroblast inh 99.5 and ERa SRC1 pot 110.4.
CCCCCn1c(C(Cc2ccccc2)NC(=O)COC)nc2ccccc21 (configuration not stated) was read as H69AR growth 86K 55.3, ERa coact inh 10.8, HUVEC prolif 384 102.6, ERb coact inh 12.8, Fibroblast inh 89.9 and ERa SRC1 pot 91.6.
CCN(CC)S(=O)(=O)c1ccc(N2CCN(S(=O)(=O)c3ccccc3C#N)CC2)nc1 was read as H69AR growth 86K 38.1*, ERa coact inh -5.4, HUVEC prolif 384 91.7, ERb coact inh 5.4, Fibroblast inh 92.4 and ERa SRC1 pot 100.9.
Screening Cn1c(-c2sc3cc(C(F)(F)F)cnc3c2-c2cccnc2)n[nH]c1=S returned H69AR growth 86K 31.8*, ERa coact inh -7.9, HUVEC prolif 384 104.5, ERb coact inh -2.5, Fibroblast inh 99.5 and ERa SRC1 pot 107.9.
Screening Cc1cc(C)c(Cn2c(=O)n(CCCC(=O)NCc3ccco3)c(=O)c3sccc32)c(C)c1 returned H69AR growth 86K 80.6, ERa coact inh 52.8*[fluorescence artefact?], HUVEC prolif 384 48.1, ERb coact inh 19.1, Fibroblast inh 96.4 and ERa SRC1 pot 117.1.
COc1ccc(OC)c(Nc2nc(N)nc(CSc3nnc(-c4ccncc4)o3)n2)c1 was read as H69AR growth 86K 76.8, ERa coact inh 10.5, HUVEC prolif 384 85.8, ERb coact inh 15.6, Fibroblast inh 96.9 and ERa SRC1 pot 71.6.
Cc1cc(C(=O)NNC(=S)NC(=O)/C=C/c2ccccc2Cl)n[nH]1 was read as H69AR growth 86K 36.0*, ERa coact inh 19.4, HUVEC prolif 384 79.8, ERb coact inh 12.5, Fibroblast inh 79.7 and ERa SRC1 pot 77.9.
Cc1ccccc1NC1=C(Cl)C(=O)OC1NC(=O)c1ccccc1 (configuration not stated) was read as H69AR growth 86K 64.4, ERa coact inh -3.4, HUVEC prolif 384 104.1, ERb coact inh 1.9, Fibroblast inh 94.2 and ERa SRC1 pot 99.7.
CCOc1ccccc1NC(=O)CSc1c(C)n[nH]c1C was read as H69AR growth 86K 93.1, ERa coact inh -3.8, HUVEC prolif 384 90.5, ERb coact inh -15.5, Fibroblast inh 102.7 and ERa SRC1 pot 85.4.
COC(=O)/C=C/S(=O)(=O)c1ccc(NC(C)=O)cc1 was read as H69AR growth 86K 1.0*, ERa coact inh -4.0, HUVEC prolif 384 79.6, ERb coact inh -9.8 and ERa SRC1 pot 122.5.
Screening COCCn1c(CNc2ccc(F)cc2)nnc1SCC(=O)Nc1ccc(OC)cc1OC returned H69AR growth 86K 88.9, ERa coact inh -14.8, HUVEC prolif 384 101.3, ERb coact inh -3.7, Fibroblast inh 91.1 and ERa SRC1 pot 132.0.
For Cc1cccc(OCCCCc2c(C)n[nH]c2C)c1C the results were H69AR growth 86K 95.8, ERa coact inh 5.2, HUVEC prolif 384 92.5, ERb coact inh -0.8, Fibroblast inh 95.3 and ERa SRC1 pot 85.7.
Screening O=C(Nc1ccc2nc(-c3ccco3)[nH]c2c1)c1cccs1 returned H69AR growth 86K 39.7*, ERa coact inh -17.2, HUVEC prolif 384 93.6, ERb coact inh 14.7, Fibroblast inh 91.2 and ERa SRC1 pot 89.7.
